Measured values from ChEMBL document CHEMBL1140488, “Influence of 6 or 8-substitution on the antiviral activity of 3-phenethylthiomethylimidazo[1,2-a]pyridine against human cytomegalovirus (HCMV) and varicella-zoster virus (VZV)” (Bioorg Med Chem, 2007).
In brackets after ≈: the same amount, converted by molar mass.

Columns and labels:
Human betaherpesvirus 5 [1] = experiment: Antiviral activity against HCMV AD169 in HEL cells assessed as reduction of virus plaque formation after 5 days; format: functional, organism-based; conditions: Human betaherpesvirus 5, AD169, HEL, 120 h
Outline: (§1)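 Confluent human embryonic lung (HEL) cell monolayers in microtiter plates were inoculated with 100 PFU of HCMV (AD169 or Davis) and left 2 h for adsorption. Residual virus was then removed and compound was added at varying concentrations. Viral cytopathicity was read once it reached completion in untreated infected controls. EC50 is the concentration inhibiting cytopathicity by 50%.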

[2] = Cytotoxicity against HEL cells assessed as alteration in cell morphology after 3 days; format: cell-based; conditions: human
Outline: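 HEL cell cultures exposed to compound were inspected by microscope for altered morphology. MCC is the minimum concentration causing a microscopically detectable alteration of cell morphology.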

[3] = Cytotoxicity against HEL cells assessed as reduction of cell growth after 3 days; format: cell-based; conditions: human
Outline: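 HEL cell suspensions were added to wells holding serial concentrations of compound and incubated 3 days at 37 °C in humidified CO2. Viable cells were then counted with a Coulter Counter. CC50 is the concentration reducing viable cell number by 50%.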

Human betaherpesvirus 5 [4] = experiment: Antiviral activity against HCMV Davis in HEL cells assessed as reduction of virus plaque formation after 5 days; format: functional, organism-based; conditions: Human betaherpesvirus 5, Davis, 120 h
Outline: as §1, with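 “controls.” for “controls. EC50 is the concentration inhibiting cytopathicity by 50%.”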

Human alphaherpesvirus 3 [5] = experiment: Antiviral activity against TK+ VZV OKA in HEL cells assessed as reduction of virus plaque formation; format: functional, organism-based; conditions: Human alphaherpesvirus 3, OKA
Human alphaherpesvirus 3 [6] = experiment: Antiviral activity against TK- VZV 07/1 in HEL cells assessed as reduction of virus plaque formation; format: functional, organism-based; conditions: Human alphaherpesvirus 3, 07/1, HEL

SMILES	EC50 (Human betaherpesvirus 5 [1]) [µg/mL]	MCC at 72 h [2] [µg/mL]	CC50 at 72 h [3] [µg/mL]	EC50 (Human betaherpesvirus 5 [4]) [µg/mL]	EC50 (Human alphaherpesvirus 3 [5]) [µg/mL]	EC50 (Human alphaherpesvirus 3 [6]) [µg/mL]
Cc1cc(-c2ccccc2O)cn2c(CSCCc3ccccc3)cnc12	> 100	100	> 50	> 100	> 20	> 20
Cc1cc(-c2cccc(O)c2)cn2c(CSCCc3ccccc3)cnc12	2.2 (≈ 5.87 µM)	20	50 (≈ 134 µM)	2.2 (≈ 5.87 µM)	2.4 (≈ 6.41 µM)	3.7 (≈ 9.88 µM)
Cc1cc(-c2ccc(O)cc2)cn2c(CSCCc3ccccc3)cnc12	> 100	≥ 100	> 50	> 100	> 20	> 100
COc1cccc(-c2cc(C)c3ncc(CSCCc4ccccc4)n3c2)c1	2.2 (≈ 5.66 µM)	20	36 (≈ 92.7 µM)	2.5 (≈ 6.43 µM)	> 4	> 4
COc1cccc(-c2cc(C)cn3c(CSCCc4ccccc4)cnc23)c1	10.9 (≈ 28.1 µM)	100	> 50	10.9 (≈ 28.1 µM)	8.3 (≈ 21.4 µM)	10.3 (≈ 26.5 µM)
Cc1cc(-c2cccc([N+](=O)[O-])c2)cn2c(CSCCc3ccccc3)cnc12	7.6 (≈ 18.8 µM)	≥ 100	43 (≈ 107 µM)	4 (≈ 9.91 µM)	5.6 (≈ 13.9 µM)	8.3 (≈ 20.6 µM)
Cc1cc(-c2cccc([N+](=O)[O-])c2)c2ncc(CSCCc3ccccc3)n2c1	> 100	100	47 (≈ 116 µM)	> 100	> 20	> 20
Cc1cc(-c2ccc(C#N)cc2)cn2c(CSCCc3ccccc3)cnc12	1.8 (≈ 4.69 µM)	≥ 20	10.6 (≈ 27.6 µM)	2.5 (≈ 6.52 µM)	2.2 (≈ 5.74 µM)	2 (≈ 5.21 µM)
Cc1cc(-c2cccc(F)c2)c2ncc(CSCCc3ccccc3)n2c1	2.2 (≈ 5.84 µM)	20	35 (≈ 93 µM)	2.2 (≈ 5.84 µM)	> 4	> 4
c1ccc(CCSCc2cnc3ccc(-c4ccccc4)cn23)cc1	> 0.8	4	9.9 (≈ 28.7 µM)	> 0.8	0.74 (≈ 2.15 µM)	> 0.8
Cc1cc(-c2ccccc2)c2ncc(CSCCc3ccccc3)n2c1	> 4	20	33 (≈ 92 µM)	> 4	> 4	> 4
Cc1cc(-c2ccsc2)cn2c(CSCCc3ccccc3)cnc12	> 0.8	≥ 4	> 50	1.8 (≈ 4.94 µM)	1.7 (≈ 4.66 µM)	1.8 (≈ 4.94 µM)
Cc1cc(-c2cccs2)cn2c(CSCCc3ccccc3)cnc12	2.2 (≈ 6.04 µM)	20	32 (≈ 87.8 µM)	2.2 (≈ 6.04 µM)	4 (≈ 11 µM)	> 4
Cc1cc(-c2cccs2)c2ncc(CSCCc3ccccc3)n2c1	2.5 (≈ 6.86 µM)	100	> 50	2.2 (≈ 6.04 µM)	7.8 (≈ 21.4 µM)	4 (≈ 11 µM)
